# Results from different studies.
# Each line is one published result; the experiments were not run side by side.
# AVPR2: Vasopressin V2 receptor (AVPR2, Homo sapiens, UniProt P30518)
# HTR1E: 5-hydroxytryptamine receptor 1E (HTR1E, Homo sapiens, UniProt P28566)
# APC: Adenomatous polyposis coli protein (APC, Homo sapiens, UniProt P25054)
# Palmitoyl-protein thioesterase 1: Palmitoyl-protein thioesterase 1 (Homo sapiens, UniProt P50897)
# CSNK1A1/CRBN: Cereblon/Casein kinase I alpha (CSNK1A1/CRBN, Homo sapiens, UniProt P48729+Q96SW2)
Compound,target,observed,action,method,endpoint,result
CC1=NN(/C(=N\c2ccc(Br)cc2)Nc2nnc(C)s2)C(c2ccc(C)cc2)S1 (stereo not drawn),AVPR2,cAMP,positive allosteric modulator,,EC50,17.6 µM
C=CCN1C[C@H](C(=O)N(CCCN(C)C)C(=O)NCC)C[C@@H]2c3cccc4[nH]cc(c34)C[C@H]21,HTR1E,G protein activation,agonist,BRET,EC50,1.72 µM
O=C1c2ccccc2-n2c1nc1ccccc1c2=O,"Glutathione S-transferase P (GSTP1, Homo sapiens, UniProt P09211)",binding,,,Kd,30.1 µM
CC(C)C[C@H](NC(=O)[C@H](CC1CC1)NC(=O)[C@H](CCC(=O)O)NC(=O)c1ccncn1)C(=O)NC1CC1c1ccccc1 (stereo partly drawn),APC,binding,,SPR,Kd,32 µM
CC1=NN(/C(=N/c2nnc(C)s2)Nc2ccc(C)c(C)c2)C(c2cc(F)c(F)c(F)c2F)S1 (stereo not drawn),AVPR2,cAMP,positive allosteric modulator,,EC50,> 50 µM
CCCN1C[C@H](CSC)C[C@@H]2c3cccc4[nH]cc(c34)C[C@H]21,HTR1E,G protein activation,agonist,BRET,EC50,1.9 µM
CSc1ncc(Br)c(C(=O)N[C@@H](CCC(=O)O)C(=O)N[C@@H](Cc2ccc3ccccc3c2)C(=O)N[C@@H](CC(C)C)C(=O)N[C@@H]2C[C@H]2c2ccccc2)n1,APC,binding,,SPR,Kd,0.23 µM
CCN(CC)Cc1cc(Nc2ccnc3cc(Cl)ccc23)ccc1O,Palmitoyl-protein thioesterase 1,binding,,MST,Kd,0.076 µM
CC(C)C[C@H](NC(=O)[C@H](Cc1ccc2ccccc2c1)NC(=O)[C@H](CCC(=O)O)NC(=O)c1cccc(Br)c1)C(=O)NC1CC1c1ccccc1 (stereo partly drawn),APC,ligand displacement,,FP,IC50,11.2 µM
CN1CCN(Cc2ccc(CNc3cccc4c3CN(C)N(C3CCC(=O)NC3=O)C4=O)cc2)CC1 (stereo not drawn),CSNK1A1/CRBN,protein level,degrader,luciferase,DC50,0.092 µM
CC1=NN(/C(=N\c2ccccc2C)Nc2nnc(C)s2)C(c2ccc(C)cc2)S1 (stereo not drawn),AVPR2,cAMP,positive allosteric modulator,,EC50,20.8 µM
CC(C)C[C@H](NC(=O)[C@H](Cc1ccc2ccccc2c1)NC(=O)[C@H](CCC(=O)O)NC(=O)c1ccnc(F)c1)C(=O)NC1CC1c1ccccc1 (stereo partly drawn),APC,ligand displacement,,FP,IC50,42.7 µM
C=C[C@H]1C[N@@]2CC[C@H]1C[C@H]2[C@H](O)c1ccnc2ccc(OC)cc12,Palmitoyl-protein thioesterase 1,binding,,MST,Kd,0.256 µM
CC(C)=CCNc1ncnc2c1ncn2[C@@H]1O[C@H](CO)[C@@H](O)[C@H]1O,"Adenosine receptor A3 (ADORA3, Homo sapiens, UniProt P0DMS8, I253Q)",G protein activation,agonist,,EC50,0.08 µM
CC1=NN(/C(=N/c2nnc(C)s2)Nc2ccc(C)c(C)c2)C(c2ccsc2)S1 (stereo not drawn),AVPR2,cAMP,positive allosteric modulator,,EC50,> 50 µM
CN1CCN2c3ccccc3Cc3ccccc3C2C1 (stereo not drawn),HTR1E,G protein activation,agonist,BRET,EC50,0.123 µM
CC1=NN(/C(=N\c2ccc(C(F)(F)F)cc2)Nc2nnc(C)s2)C(c2ccc(C)cc2)S1 (stereo not drawn),AVPR2,cAMP,positive allosteric modulator,,EC50,16.6 µM
[H]/N=C(\N/C(=N/[H])Nc1ccc(Cl)cc1)NC(C)C,Palmitoyl-protein thioesterase 1,binding,,MST,Kd,0.808 µM
CN1CCc2cc(Cl)c(O)cc2[C@@H](c2ccccc2)C1,HTR1E,G protein activation,agonist,BRET,EC50,3.9 µM
COC(=O)[C@]12CCC(C)(C)C[C@H]1[C@H]1C(=O)C=C3[C@@]4(C)C=C(C#N)C(=O)C(C)(C)[C@@H]4CC[C@@]3(C)[C@]1(C)CC2,"Epidermal growth factor receptor (EGFR, Homo sapiens, UniProt P00533)",binding,,MST,Kd,79 µM
CCc1cccc(C(=O)N[C@@H](CCC(=O)O)C(=O)N[C@@H](Cc2ccc3ccccc3c2)C(=O)N[C@@H](CC(C)C)C(=O)NC2CC2c2ccccc2)c1 (stereo partly drawn),APC,ligand displacement,,FP,IC50,25.1 µM
CCCCCCCC/C=C\CCCCCCCC(=O)O,"Myoglobin (MB, Homo sapiens, UniProt P02144, K46M)",binding,,absorbance,Kd,13.1 µM
CC1=NN(/C(=N\c2ccc(C)cc2)Nc2nnc(C)s2)C(c2ccc(C)cc2)S1 (stereo not drawn),AVPR2,cAMP,positive allosteric modulator,,EC50,24.2 µM
CC(C)C[C@H](NC(=O)[C@H](Cc1ccc2ccccc2c1)NC(=O)[C@H](CCC(=O)O)NC(=O)c1ccncn1)C(=O)NC1CC1c1ccccc1 (stereo partly drawn),APC,binding,,SPR,Kd,2.3 µM
O=C(CCCCCN1CCN(c2ccccc2-c2ccccc2)CC1)NC1CCCc2ccccc21 (stereo not drawn),HTR1E,G protein activation,agonist,BRET,EC50,1.75 µM
CN1Cc2c(N)cccc2C(=O)N1C1CCC(=O)NC1=O (stereo not drawn),CSNK1A1/CRBN,protein level,degrader,luciferase,DC50,> 10 µM
Cc1ccc(Sc2ccccc2N2CCNCC2)c(C)c1,HTR1E,G protein activation,agonist,BRET,EC50,1.96 µM
CSc1nccc(C(=O)N[C@@H](CCC(=O)O)C(=O)N[C@@H](Cc2ccc3ccccc3c2)C(=O)N[C@@H](CC(C)C)C(=O)NC2CC2c2ccccc2)n1 (stereo partly drawn),APC,binding,,SPR,Kd,0.62 µM
N#C[C@@]12C[C@@H]1[C@@H](n1cnc3c(N[C@@H](C4CCC4)C4CC4)nc(I)nc31)[C@H](O)[C@@H]2O,"Adenosine receptor A3 (ADORA3, Homo sapiens, UniProt P0DMS8)",ligand displacement,,radioligand,Ki,> 1 µM
CC1=NN(/C(=N/c2nnc(C)s2)Nc2ccc(C)c(C)c2)C(c2ccc(C(F)(F)F)cc2)S1 (stereo not drawn),AVPR2,cAMP,positive allosteric modulator,,EC50,> 50 µM
CN1CCC(=C2c3ccccc3Sc3ccccc32)CC1,HTR1E,G protein activation,agonist,BRET,EC50,0.33 µM
CC1=NN(/C(=N/c2nnc(C)s2)Nc2ccc(C)c(C)c2)C(c2cc(F)c(F)c(F)c2)S1 (stereo not drawn),AVPR2,cAMP,positive allosteric modulator,,EC50,> 50 µM
CN(C)c1ncnc2c1ncn2[C@@H]1O[C@H](CO)[C@@H](O)[C@H]1O,"Adenosine receptor A3 (ADORA3, Homo sapiens, UniProt P0DMS8, L264A)",G protein activation,agonist,,EC50,4 µM
